Screens from PubChem.
PTEN del growth = growth suppressors of cells with PTEN tumor suppressor deletion | AID 827 | viability, % at 10 µM | hit rate 1.2% among 140,000 | HCT116 PTEN-null viability, CellTiter-Glo, 60 h; active compounds read low;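 active = viability at or below a set limit, 4 SD under the median of all tested compounds, cut at about 3.7% in these data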;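 note: PTEN knockout HCT116 line with beta catenin targeted HCT116 as companion control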
Lung fibro prol = blocks proliferation of human lung fibroblasts. LL 47 human lung fibroblast viability, ATP luminescence; active compounds read low. viability, % at 10 µM. hit rate 1.1% among 85,000. AID 719;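 active = viability at or below 50% in the single dose screen; inactive = viability above 50%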;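 note: compound exposure lasted 72 h before the ATP readout; 100% = median luminescence of untreated cell-only wells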
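test system = LL 47 human lung fibroblasts | amount = 1,150 fibroblasts seeded per well | medium = 15% FBS in IMEM | times = overnight cell rest, 72 h compound treatment at 37 °C | measured by = CellTiter-Glo luminescence measuring cellular ATP | read-out = viability percentage against median untreated-cell control | benchmarks = cell-only wells, no compound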
bCat KO growth = beta-catenin-lacking colon tumor cell growth suppression; HCT116 beta-catenin knockout viability, CellTiter-Glo, 60 h; active compounds read low; viability, % at 10 µM; hit rate 1.5% among 140,000; AID 818;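 active = viability at or under a set limit, the compound median less 4 SD, cut at about 6% in these data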;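 note: 0% = Hyamine 1622 control at 20 µM and 100% = untreated cell control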
H69AR growth 86K = growth inhibitors of human H69AR lung tumor cells; H69AR lung tumor viability, ATP luminescence, 72 h; active compounds read low; viability, % at 10 µM; hit rate 6% among 85,000; AID 598;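 active = viability at or below 40%; inactive = viability above 40%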;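 note: multidrug resistant small cell line overexpressing MRP-1 efflux transporter; 100% = mean luminescence of untreated control wells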
HUVEC prolif 384 = inhibitors of human endothelial cell proliferation | HUVEC proliferation, CellTiter-Glo luminescence, 72 h; active compounds read low | viability, % at 10 µM (by protocol) | hit rate 1.1% among 86,000;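 active = viability at or below 30%; inactive = viability above 30%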;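 note: 100% = median luminescence of DMSO-only cell control wells on each plate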
The depositor's hits bear a star; nt = not tested or not shown. The entries come from a sample that favours hits as a whole.

SMILES	PTEN del growth	Lung fibro prol	bCat KO growth	H69AR growth 86K	HUVEC prolif 384
COC(=O)c1ccc(-c2ccco2)n1Cc1ccccc1Cl	87.2	94.4	91.3	74.6	99.5
CN(C)c1ccc(NC2=C(Cl)C(=O)c3ccccc3C2=O)cc1	1.5*	nt	1.6*	nt	nt
Cc1ncsc1C(=O)N1N=C2/C(=C/c3ccccc3)CCCC2C1c1ccccc1 (stereo not drawn)	39.0	nt	43.7	nt	nt
Clc1ccc(-n2ncc3c(NCc4ccc5c(c4)OCO5)ncnc32)cc1	109.6	87.1	101.2	7.9*	73.0
C=CCn1c(=O)c2ccccc2n2c(Sc3nnnn3-c3ccccc3)nnc12	79.5	nt	78.9	51.5	90.7
CCOC(=O)/C=c1\s/c(=C\c2c(OCC)ccc3ccccc23)c(=O)n1CC(=O)NCC1CCCO1 (stereo not drawn)	64.3	88.8	68.0	30.1*	77.9
CC(/C=N/NC(=O)c1cc(-c2cccnc2)nc2c1c(C)nn2-c1ccccc1)=C\c1ccccc1	62.0	nt	63.3	nt	nt
Cc1n[nH]c(C)c1N1C(=O)c2cccc3c(Br)ccc(c23)C1=O	56.9	93.4	4.8*	95.3	71.1
Cc1ccc(/C=N/N2C(=S)SC(C)(C)C2N(O)C(=O)Nc2ccc([N+](=O)[O-])cc2)cc1 (stereo not drawn)	8.7	91.5	3.7*	74.0	90.4
Cc1ccc(NC(=O)/C(Cl)=C/c2ccccc2)cc1C	66.5	nt	67.3	nt	nt
O=C1CC(=C2c3ccccc3-c3ccccc32)C(=O)N1CCN1CCN(c2cccc(Cl)c2)CC1	nt	100.1	nt	82.1	86.1
Oc1cccc2ccc(/C=C/c3cccs3)nc12	3.8*	14.1*	6.1	12.0*	59.6
O=C(Cn1cncc1-c1ccc([N+](=O)[O-])cc1)Nc1ccccc1F	80.6	nt	86.1	nt	nt
c1ccc2c(c1)oc1c(Nc3ccc(CN4CCOCC4)cc3)ncnc12	21.7	97.9	23.0	3.5*	5.4*
COc1ccc(C(=O)Nc2ccccc2C(N)=O)cc1	91.7	103.7	84.8	87.1	99.0
CCCOc1c(OC)cccc1C1CC(=O)Nc2cc(OC)c(OC)c(OC)c21 (stereo not drawn)	93.0	87.7	88.1	85.9	58.3
CCOC(=O)c1ccc(NC(=O)CN(Cc2ccc(Cl)cc2)S(C)(=O)=O)cc1	86.6	96.6	87.4	41.0	97.4
CN(C)c1ccc(-c2nn3c(-c4ccccc4Cl)nnc3s2)cc1	17.0	53.5	14.3	30.4*	35.2
Oc1cccc(/C=N/Nc2cc(N3CCOCC3)nc(N3CCOCC3)n2)c1	52.5	nt	51.4	nt	nt
C/C(=N/NC(=O)c1cccs1)c1ccc(NC(=O)COc2ccc(Cl)cc2Cl)cc1	2.0*	nt	4.3*	nt	nt
Cc1n[nH]c(C)c1S(=O)(=O)N(CC(=O)N1CCc2ccccc21)c1ccc(C(C)C)cc1	73.8	63.0	79.5	30.6*	44.3
O=C(C1CC1)N1CCC(c2nc(-c3ccc(S(=O)(=O)N4CCCC4)cc3)no2)CC1	71.7	109.2	97.0	92.8	98.3
Cc1cc(C)n(-c2nc(NCC3CCCO3)c3c4c(sc3n2)COC(C)(C)C4)n1 (stereo not drawn)	51.1	94.6	57.8	10.2*	100.1
N#Cc1cc2ccccc2nc1SCC(=O)Nc1ccc(S(=O)(=O)N2CCCC2)cc1	67.8	87.7	61.5	52.6	76.2
O=C(NCCN1CCOCC1)NC1(C(F)(F)F)Oc2ccccc2O1	74.3	88.3	77.1	18.5*	70.2
SMILES	PTEN del growth	Lung fibro prol	bCat KO growth	H69AR growth 86K	HUVEC prolif 384
COC(=O)C1=C(C)NC2=C(C(=O)CC(c3cccs3)C2)C1c1ccsc1 (stereo not drawn)	37.5	68.8	50.9	23.6*	71.3
O=C(CC(SCCO)c1ccc2c(c1)OCO2)c1cccs1 (stereo not drawn)	10.2	nt	7.2	4.3*	94.8
O=C(NCc1ccco1)C1CCCN(S(=O)(=O)c2cccc3cccnc23)C1 (stereo not drawn)	121.6	100.9	98.4	83.8	94.5
Cc1ccc(OCc2ccc(C(=O)O)o2)c([N+](=O)[O-])c1	96.2	nt	95.2	nt	nt
Cc1ccc(S(=O)(=O)NNC(=O)C2CCN(S(=O)(=O)c3ccc(C)cc3)CC2)cc1	92.2	nt	98.1	nt	nt
Cc1cc(S(=O)(=O)Nc2ccc3ccccc3c2)c(C)s1	22.6	71.5	13.7	12.5*	54.7
Cc1cccn2c(=O)c(C=NCc3ccco3)c(Nc3ccc(Cl)cc3)nc12	nt	71.9	nt	23.0*	69.9
COC(=O)[C@@]1(Cc2ccc(OC)cc2)[C@@H]2C(=CC(=O)[C@H]2CC(=O)C(=O)N(C)C)CN1C(=O)c1ccccc1	2.5*	nt	2.2*	nt	nt
COc1cccc(C(=O)N/N=C/C(Br)=C/c2ccccc2)c1	1.7*	nt	2.8*	nt	nt
O=C(CCl)Nc1cc(-c2ccccc2)nn1-c1ccccc1	2.5*	6.8*	3.6*	1.2*	14.5*
Cc1cc(NC(=O)CSc2nc(-c3cccs3)cc(C(F)(F)F)n2)no1	18.3	53.0	21.3	29.1*	41.6
Clc1ccc(-n2ncc3c(NCc4cccs4)ncnc32)cc1	83.2	34.0*	78.8	40.9	87.3
COc1cc(C2C(C#N)=C(N)Oc3c2oc(CO)cc3=O)cc(OC)c1OC (stereo not drawn)	97.5	90.0	97.6	66.6	106.1
N=c1c2c(-c3ccccc3)c(-c3ccccc3)n(Cc3ccco3)c2ncn1CCCn1ccnc1	2.1*	nt	2.2*	nt	nt
Cc1cccc(C=Nc2ccccc2C(N)=O)c1	23.6	58.4	22.0	23.2*	62.7
CCN(CC)CC(=O)Nc1ccc2c(c1)Nc1ccccc1CC2	30.6	76.9	30.9	4.0*	34.5
Cc1nc2c3ccccc3nc(SCC(=O)c3ccc(Cl)cc3)n2n1	62.0	nt	66.5	nt	nt
c1ccc(-c2noc(-c3cccc4ccccc34)n2)nc1	77.0	89.2	73.3	37.9*	81.8
Cc1cc(C)n(-c2nc(Nc3ccccc3C)nc(-n3nc(C)cc3C)n2)n1	80.8	23.4*	88.4	54.1	74.1
COc1ccc(Nc2nc(-c3sc(N)nc3C)cs2)cc1	93.4	85.2	96.0	29.3*	69.1
Cc1ccc(N=c2oc3cc(O)ccc3cc2C(N)=O)cc1	79.4	82.2	73.4	39.4*	47.4
Cc1ccc2[nH]c(O)c(N=NC(=O)C3CC3c3ccccc3)c2c1Br (stereo not drawn)	28.5	nt	21.9	nt	nt
CCOc1ccc(-n2c(N)c(-c3nc4ccccc4[nH]3)sc2=S)cc1	87.6	73.7	99.4	22.3*	54.4
Cc1cc(NCCC(C)C)n2nc(C)c(-c3ccccc3)c2n1	78.1	81.8	92.3	12.9*	70.3
CCOC(=O)c1ccc(NC(=O)CSc2nnc(Cn3c(=O)sc4ccccc43)n2C)cc1	107.1	95.2	97.8	15.6*	64.8
SMILES	PTEN del growth	Lung fibro prol	bCat KO growth	H69AR growth 86K	HUVEC prolif 384
COc1ccc(-c2cc(C(F)(F)F)c(C#N)c(SCC(=O)Nc3ccccc3C#N)n2)cc1	4.9	nt	3.2*	nt	nt
COc1ccc(NS(=O)(=O)c2ccc3c(c2)oc(=O)n3C)c(OC)c1	92.9	93.3	89.0	93.7	97.2
CC(C)[C@H](NC(=O)OC(C)(C)C)c1nnc(S(=O)(=O)Cc2c(F)cccc2Cl)o1	nt	2.6*	nt	0.9*	55.6
N#Cc1ccc(N/N=C/c2cn(-c3ccccc3)nc2-c2ccccc2)c([N+](=O)[O-])c1	1.0*	nt	1.8*	nt	nt
CC(C)(C)n1nnnc1C(c1cccs1)N(Cc1ccccc1)Cc1cccnc1 (stereo not drawn)	61.5	86.4	63.4	53.2	87.3
COc1ccccc1N1CCN(C(=O)c2ccc3[nH]c4c(c3c2)CC(C)CC4)CC1 (stereo not drawn)	32.8	nt	35.3	nt	nt
